Shown are actives, neighbours in structure and some others; about 1.2% of the full set was active somewhere.
DNA FID counter: counter-screen for HCV NS3 helicase inhibitors: DNA intercalator displacement; 290,000 compounds, 0.17% hits; inhibition, % at 7.9 µM; AID 1845; DNA fluorescent intercalator displacement, fluorescence; in the data active = inhibition above about 37%;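 note: 0% = vehicle and 100% = reference compound; higher means more ethidium bromide displaced from hairpin DNA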
Rad51 HR inh: blocks human Rad51 in homologous recombination. hRad51 DNA strand exchange, fluorescence dequenching. Q06609. inhibition, % at 10 µM. AID 1385. 200,000 compounds, 0.085% hits;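 active = inhibition above 40% at the single screening dose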;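 note: 0% = DMSO control wells and 100% = blanks with heterologous ssDNA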
Target sequence (Q06609 whole entry, looked up): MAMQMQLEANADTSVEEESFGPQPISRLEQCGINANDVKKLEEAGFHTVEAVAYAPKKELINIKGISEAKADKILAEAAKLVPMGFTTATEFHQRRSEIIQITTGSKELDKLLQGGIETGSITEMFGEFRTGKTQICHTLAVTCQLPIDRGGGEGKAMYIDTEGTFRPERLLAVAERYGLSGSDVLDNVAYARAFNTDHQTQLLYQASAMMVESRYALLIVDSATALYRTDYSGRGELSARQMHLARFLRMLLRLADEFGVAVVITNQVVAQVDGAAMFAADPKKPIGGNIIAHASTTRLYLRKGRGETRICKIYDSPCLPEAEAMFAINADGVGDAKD
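material = hRad51 filaments on single-stranded DNA | reagent = Donor/quencher-labelled 47-bp dsDNA substrate | compound = 10 µM final, single point | schedule = strand-exchange reaction 15 min at room temperature | measured by = fluorescein emission 520 nm, excitation 485 nm | read-out basis = % inhibition versus plate control and blank means | benchmarks = plate controls and plate blanks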
RBBP9 inh: blocks human serine hydrolase RBBP9; inhibition, % at 7.94 µM; 220,000 compounds, 0.2% hits; recombinant RBBP9, FP-Rh probe fluorescence polarization;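 active = inhibition above the campaign mean of all tested compounds plus 3 SD, cut at about 14% in these data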;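 note: plate controls were DMSO wells with RBBP9 for no effect and wells lacking RBBP9 protein for full effect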
Target sequence (O75884 whole entry, looked up): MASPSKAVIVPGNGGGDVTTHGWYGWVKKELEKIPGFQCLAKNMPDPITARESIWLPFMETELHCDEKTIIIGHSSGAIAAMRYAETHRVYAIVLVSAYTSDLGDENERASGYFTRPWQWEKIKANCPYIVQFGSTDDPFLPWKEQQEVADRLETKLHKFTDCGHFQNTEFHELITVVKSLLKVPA
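System: RBBP9 protein | Quantity: 2.5 µM RBBP9 dispensing solution, before mixing | Reagent: FP-Rh probe, 375 nM dispensing solution | Timing: Enzyme-compound preincubation 30 min, then probe labeling 45 min, 25 °C | Measured by: Fluorescence polarization | Read-out: % inhibition | Replication: One well per compound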
Wee1 degr inh: human Wee1 degradation inhibition, primary screen; AID 1321; P30291; 220,000 compounds, 1.2% hits; reporter increase, % at 5 µM; HeLa Luc-Wee1K328M stability, luciferase luminescence; 100% = proteasome inhibitor MG132 effect;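 active = activation above the mean of all tested compounds plus 3 SD, set per screening run, cut at about 8.8% in these data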;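 note: cells exposed to compound for 20 h before luminescence read; 0% = DMSO alone and 100% = MG132 at 30 µM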
Wee1 stab conf: human Wee1 degradation inhibition, confirmation; shares compounds with Wee1 degr inh; HeLa Luc-Wee1K328M degradation, luminescence; vehicle 0%, proteasome-blocked wells 100%; activation, % at 5 µM; 1,100 compounds, 4% hits; AID 1410; in the data active = activation above about 8.9%
An asterisk follows results filed as active.

COc1ccc(CNC(=O)C2=CC(c3ccc(OC)cc3)=NS(=O)(=O)N2C)cc1 was read as DNA FID counter -9.
CCCCN(C)CCCNC(=O)CS(=O)Cc1nc(-c2ccc(OC)c(OC)c2)oc1C (configuration not stated) was read as DNA FID counter 2, Rad51 HR inh -2, RBBP9 inh 3, Wee1 degr inh 13* and Wee1 stab conf 0.
COc1ccc(CNC(=O)COC(=O)CCC2CCCCC2)cc1 was read as DNA FID counter -14, Rad51 HR inh -1, RBBP9 inh -7 and Wee1 degr inh -1.
For CS(=O)(=O)c1cnc(-c2cccnc2)nc1N the results were DNA FID counter 1, Rad51 HR inh 14, RBBP9 inh 7 and Wee1 degr inh -3.
CC(=O)c1ccc(OCC(=O)c2cc(C)n(-c3ccc4c(c3)OCO4)c2C)cc1 was read as DNA FID counter -2, Rad51 HR inh -1, RBBP9 inh -4, Wee1 degr inh 15* and Wee1 stab conf 0.
Screening Cc1cc(C)n2nc(SCC(=O)NC3CCCCC3C)nc2n1 (configuration not stated) returned DNA FID counter -8.
O=C(CSC1=NCCN1)C1COc2ccccc2O1 (configuration not stated) was read as DNA FID counter -3, Rad51 HR inh 6, RBBP9 inh 5, Wee1 degr inh 12* and Wee1 stab conf 1.
Screening Cc1ccc(N(CC(O)Cn2nc(C)cc2C)S(=O)(=O)c2ccc3ccccc3c2)cc1 (configuration not stated) returned DNA FID counter -31, RBBP9 inh 1 and Wee1 degr inh -2.
`O=C(NCCSc1ccccc1)c1ccc(CN2CCOCC2)cc1` gave DNA FID counter -6, Rad51 HR inh 22, RBBP9 inh -5, Wee1 degr inh 15* and Wee1 stab conf 6.
Screening O=C(Nc1ccc2c(c1)CCC2)c1ccc(F)cc1 returned DNA FID counter 1, Rad51 HR inh -8, RBBP9 inh -9, Wee1 degr inh 17* and Wee1 stab conf -2.
CCOC(=O)C1=C(c2ccccc2)NC(=S)NC1c1cccc([N+](=O)[O-])c1 (configuration not stated) was read as DNA FID counter -4, Rad51 HR inh 0, RBBP9 inh -3, Wee1 degr inh 12* and Wee1 stab conf -1.
CC1CCN(CC(=O)NC(=O)NCc2ccccc2)CC1 was read as DNA FID counter -7, Rad51 HR inh 11, RBBP9 inh -7 and Wee1 degr inh 1.
Screening CNC(=O)NC(=O)COc1ccc2oc3c(c2c1)CCCC3 returned DNA FID counter -21.
Screening Cc1cc(C)n2nc(C(=O)Nc3cccnc3)nc2n1 returned DNA FID counter -2, Rad51 HR inh -2, RBBP9 inh -9, Wee1 degr inh 13* and Wee1 stab conf -1.
`O=C1c2ccccc2NC(c2ccccc2)N1Cc1ccco1` (configuration not stated) gave DNA FID counter -2, RBBP9 inh -10, Wee1 degr inh 15* and Wee1 stab conf 0.
`COc1ccc(C(C)=O)cc1CSCCC#N` gave DNA FID counter -6, Rad51 HR inh -1, RBBP9 inh 0, Wee1 degr inh 14* and Wee1 stab conf 0.
`Cn1c(C(=O)Nc2ccc3c(c2)OCCO3)cc2sccc21` gave DNA FID counter -8, Rad51 HR inh -3, RBBP9 inh -7, Wee1 degr inh 16* and Wee1 stab conf 7.
Screening Cc1cccc(NC(=O)c2ccc(NCC3CCCO3)c([N+](=O)[O-])c2)n1 (configuration not stated) returned DNA FID counter -4, Rad51 HR inh 6, RBBP9 inh -5, Wee1 degr inh 11* and Wee1 stab conf 5.
For CCCCCOCC(O)CCC(=O)NN (configuration not stated) the results were DNA FID counter -14, Rad51 HR inh 1, RBBP9 inh -5 and Wee1 degr inh 0.
For c1ccc(C(c2ccccc2)N2CCN(c3nc4ccccc4n4cnnc34)CC2)cc1 the results were DNA FID counter 7, Rad51 HR inh 6, RBBP9 inh 0, Wee1 degr inh 11* and Wee1 stab conf 1.
For COc1cc(OC)c2c(=O)cc(-c3cccnc3)oc2c1 the results were DNA FID counter -12, Rad51 HR inh 3, RBBP9 inh -6, Wee1 degr inh 14* and Wee1 stab conf 2.
Screening CN(Cc1nc(-c2cnccn2)no1)CC(O)c1ccccc1 (configuration not stated) returned DNA FID counter -2, RBBP9 inh 12, Wee1 degr inh 12* and Wee1 stab conf 3.
Cc1cccc(CS(=O)(=O)Cc2ccc(C(=O)NCc3cccs3)o2)c1 was read as DNA FID counter -9, Rad51 HR inh 18, RBBP9 inh 1 and Wee1 degr inh 0.
`CCN(CC)CCNC(=O)COc1ccc(Cl)cc1Cl` gave DNA FID counter 8, Rad51 HR inh -5, RBBP9 inh 4, Wee1 degr inh 11* and Wee1 stab conf 0.
`CCN1CC(CNCc2cn(-c3ccc(OC)cc3)nc2-c2ccccc2Cl)CC1=O` (configuration not stated) gave DNA FID counter 4, Rad51 HR inh 5, RBBP9 inh 1, Wee1 degr inh 24* and Wee1 stab conf 1.
`Cc1cc(N/N=C/c2ccc(F)cc2)nc(NCc2ccccc2)n1` gave DNA FID counter 8, Rad51 HR inh 3, RBBP9 inh -3, Wee1 degr inh 12* and Wee1 stab conf -6.
Screening O=C(Cn1nc(-c2ccc(Cl)cc2)c2ccccc2c1=O)NN1CCOCC1 returned DNA FID counter -17, Rad51 HR inh 14, RBBP9 inh -1 and Wee1 degr inh -1.
For Cc1ccsc1/C=C(\C#N)C(=O)NC1CCS(=O)(=O)C1 (configuration not stated) the results were DNA FID counter 17, Rad51 HR inh -3, RBBP9 inh -3, Wee1 degr inh 12* and Wee1 stab conf 3.
For O=C(N/N=C/c1cccc([N+](=O)[O-])c1)c1cc[n+](CCO)cc1 the results were DNA FID counter 13.
For Cc1csc(NC(=O)c2ccco2)c1C(=O)c1ccccc1 the results were DNA FID counter -4, RBBP9 inh -1, Wee1 degr inh 12* and Wee1 stab conf 1.
For Cc1ccc(C(=O)Nc2cccc([N+](=O)[O-])c2)cc1S(=O)(=O)Nc1ccc(C(=O)O)cc1 the results were DNA FID counter -28, Rad51 HR inh 7, RBBP9 inh 6 and Wee1 degr inh -2.
For Nc1nn2c(C(F)(F)F)cc(=O)[nH]c2c1N=Nc1cccc(F)c1 the results were DNA FID counter -6, Rad51 HR inh -4, RBBP9 inh -4 and Wee1 degr inh 0.
`Cc1cccc(C)c1-n1c(SCC(=O)Nc2ccc(C(=O)O)cc2)nnc1-c1cccc(S(=O)(=O)N(C)C)c1` gave DNA FID counter -33, Rad51 HR inh -6, RBBP9 inh -3, Wee1 degr inh 12* and Wee1 stab conf -1.

High-throughput results (PubChem BioAssay)
